Data reported in ChEMBL document CHEMBL1152843, “Synthesis of new series of 5,6-dihydro-4H-1,2-oxazines via hetero Diels-Alder reaction and evaluation of antimicrobial activity” (2009).
In brackets after ≈: the same amount, converted by molar mass.

Assays:
Type in all cases: functional
[1] = system: Aspergillus flavus; assay: Antifungal activity against Aspergillus flavus after 48 hrs by cup diffusion method
[2] = system: Pseudomonas aeruginosa; assay: Antibacterial activity against Pseudomonas aeruginosa MTCC 1688 after 24 hrs by cup diffusion method
[3] = system: Escherichia coli; assay: Antibacterial activity against Escherichia coli MTCC 443 at 20 ug after 24 hrs by cup diffusion method; settings: MTCC 443, 24 h, read-out: IZ
Summary of the method: (§1)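 Agar cup diffusion. Plates of sterile medium in 9 cm dishes were seeded with 1 × 10⁵ cfu of bacteria, with the suspension adjusted to at least 1 × 10⁵ cfu/ml in nutrient broth. Compound in DMF was placed in 5 mm cups and pre-diffused for 1 h. Plates were incubated at 37 °C for 24 h and the inhibition zone measured in mm. DMF served as negative control.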

[4] = system: Staphylococcus aureus; assay: Antibacterial activity against Staphylococcus aureus MTCC 737 at 20 ug after 24 hrs by cup diffusion method; settings: MTCC 737, 24 h, read-out: IZ; summary of the method: as §1
[5] = system: Staphylococcus aureus; assay: Antibacterial activity against Staphylococcus aureus MTCC 737 after 24 hrs by cup diffusion method
[6] = system: Aspergillus niger; assay: Antifungal activity against Aspergillus niger at 20 ug after 48 hrs by cup diffusion method; settings: read-out: IZ
Summary of the method: (§2)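 Cup diffusion on 9 cm plates seeded with 1 × 10⁶ cfu of fungi, with spores adjusted to at least 1 × 10⁶ cfu/ml in potato dextrose broth. Compound in DMF was placed in 5 mm agar cups and left 1 h to diffuse. Plates were incubated at 28 °C for 48 h and the inhibition zone read in mm. DMF was the negative control.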

[7] = system: Klebsiella pneumoniae; assay: Antibacterial activity against Klebsiella pneumoniae […] after 24 hrs by cup diffusion method
[8] = system: Fusarium verticillioides; assay: Antifungal activity against Fusarium moniliforme at 20 ug after 48 hrs by cup diffusion method; settings: for zone of inhibition at 20 µg/disc: read-out: IZ; summary of the method: as §2
[9] = system: Escherichia coli; assay: Antibacterial activity against Escherichia coli MTCC 443 after 24 hrs by cup diffusion method
[10] = system: Fusarium verticillioides; assay: Antifungal activity against Fusarium moniliforme after 48 hrs by cup diffusion method
[11] = system: Fusarium oxysporum; assay: Antifungal activity against Fusarium oxysporum at 20 ug after 48 hrs by cup diffusion method; settings: for zone of inhibition at 20 µg/disc: read-out: IZ; summary of the method: as §2
[12] = system: Fusarium oxysporum; assay: Antifungal activity against Fusarium oxysporum after 48 hrs by cup diffusion method
[13] = system: Klebsiella pneumoniae; assay: Antibacterial activity against Klebsiella pneumoniae […] at 20 ug after 24 hrs by cup diffusion method; settings: for zone of inhibition at 20 µg/disc: read-out: IZ; summary of the method: as §1
[14] = system: Aspergillus flavus; assay: Antifungal activity against Aspergillus flavus at 20 ug after 48 hrs by cup diffusion method; settings: for zone of inhibition at 20 µg/disc: read-out: IZ; summary of the method: as §2
[15] = system: Aspergillus niger; assay: Antifungal activity against Aspergillus niger after 48 hrs by cup diffusion method
[16] = system: Pseudomonas aeruginosa; assay: Antibacterial activity against Pseudomonas aeruginosa MTCC 1688 at 20 ug after 24 hrs by cup diffusion method; settings: MTCC 1688, 24 h, read-out: IZ; summary of the method: as §1

Molecule | MIC [1] [µg/mL] | MIC ([2]; MTCC 1688, 24 h) [µg/mL] | zone of inhibition at 20 µg/disc [3] [mm] | zone of inhibition at 20 µg/disc [4] [mm] | MIC ([5]; MTCC 737, 24 h) [µg/mL] | zone of inhibition at 20 µg/disc [6] [mm] | MIC [7] [µg/mL] | zone of inhibition at 20 µg/disc [8] [mm] | MIC ([9]; MTCC 443, 24 h) [µg/mL] | MIC [10] [µg/mL] | zone of inhibition at 20 µg/disc [11] [mm] | MIC [12] [µg/mL] | zone of inhibition at 20 µg/disc [13] [mm] | zone of inhibition at 20 µg/disc [14] [mm] | MIC [15] [µg/mL] | zone of inhibition at 20 µg/disc [16] [mm] | further results
COc1ccc(C2=NOC(CO)CC2)cc1 (stereo unspecified) | 35 (≈ 158 µM) | 20 (≈ 90.4 µM) | 10.7 | 10.8 | 20 (≈ 90.4 µM) | 8.66 | 25 (≈ 113 µM) | 17.6 | 35 (≈ 158 µM) | 35 (≈ 158 µM) | 19.5 | 30 (≈ 136 µM) | 15.5 | 7.83 | 40 (≈ 181 µM) | 16.7 | 
CCOC(=O)C1CCC(c2ccc(C)c(C)c2)=NO1 (stereo unspecified) | 15 (≈ 57.4 µM) | 20 (≈ 76.5 µM) | 13.5 | 17.8 | 10 (≈ 38.3 µM) | 11.5 | 15 (≈ 57.4 µM) | 16.7 | 20 (≈ 76.5 µM) | 25 (≈ 95.7 µM) | 19.8 | 15 (≈ 57.4 µM) | 16.7 | 12.7 | 20 (≈ 76.5 µM) | 12.8 | 
COc1ccc(C2=NOC(CCl)CC2)cc1 (stereo unspecified) | 15 (≈ 62.6 µM) | 15 (≈ 62.6 µM) | 9.5 | 14.7 | 10 (≈ 41.7 µM) | 19.5 | 10 (≈ 41.7 µM) | 25.2 | 20 (≈ 83.4 µM) | 15 (≈ 62.6 µM) | 29.7 | 10 (≈ 41.7 µM) | 17.7 | 21.7 | 20 (≈ 83.4 µM) | 29.5 | 
Cc1ccc(C2=NOC(CO)CC2)cc1C (stereo unspecified) | 35 (≈ 160 µM) | 25 (≈ 114 µM) | 13.7 | 14.8 | 15 (≈ 68.4 µM) | 10.7 | 20 (≈ 91.2 µM) | 14.7 | 25 (≈ 114 µM) | 35 (≈ 160 µM) | 19.8 | 25 (≈ 114 µM) | 17.7 | 8.66 | 30 (≈ 137 µM) | 12.8 | 
CCOC(=O)C1CCC(c2ccc(OC)cc2)=NO1 (stereo unspecified) | 10 (≈ 38 µM) | 20 (≈ 76 µM) | 24.7 | 16.7 | 20 (≈ 76 µM) | 24.2 | 25 (≈ 95 µM) | 28 | 35 (≈ 133 µM) | 20 (≈ 76 µM) | 30.7 | 10 (≈ 38 µM) | 14.8 | 25.5 | 15 (≈ 57 µM) | 23.7 | 
c1cc2c(cc1CC1CCC(c3ccc4c(c3)CCC4)=NO1)OCO2 (stereo unspecified) | 15 (≈ 44.7 µM) | 15 (≈ 44.7 µM) | 11.5 | 15.7 | 10 (≈ 29.8 µM) | 18.7 | 15 (≈ 44.7 µM) | 21.5 | 25 (≈ 74.5 µM) | 20 (≈ 59.6 µM) | 26.7 | 15 (≈ 44.7 µM) | 16.5 | 20.7 | 20 (≈ 59.6 µM) | 21.5 | 
Cc1ccc(C2=NOC(C#N)CC2)cc1C (stereo unspecified) | 20 (≈ 93.3 µM) | 15 (≈ 70 µM) | 15.5 | 21.5 | 10 (≈ 46.7 µM) | 11.7 | 15 (≈ 70 µM) | 15.7 | 25 (≈ 117 µM) | 15 (≈ 70 µM) | 21.5 | 15 (≈ 70 µM) | 19.8 | 12.2 | 20 (≈ 93.3 µM) | 15.2 | 
COc1ccc(C2=NOC(CCl)CC2)cc1OC (stereo unspecified) | 15 (≈ 55.6 µM) | 15 (≈ 55.6 µM) | 13.8 | 17.8 | 10 (≈ 37.1 µM) | 18.7 | 10 (≈ 37.1 µM) | 26.5 | 20 (≈ 74.1 µM) | 15 (≈ 55.6 µM) | 28.7 | 10 (≈ 37.1 µM) | 17 | 20.8 | 20 (≈ 74.1 µM) | 9.83 | 
N#CC1CCC(c2ccc3c(c2)CCC3)=NO1 (stereo unspecified) | 40 (≈ 177 µM) | 15 (≈ 66.3 µM) | 15.5 | 17.7 | 15 (≈ 66.3 µM) | 10.7 | 20 (≈ 88.4 µM) | 13.5 | 25 (≈ 110 µM) | 40 (≈ 177 µM) | 17.7 | 35 (≈ 155 µM) | 23.8 | 9.5 | 35 (≈ 155 µM) | 31.5 | 
GENTAMICIN |  |  |  |  |  |  | 15 |  |  |  |  |  |  |  |  |  | MIC [2]: 15 µg/mL; MIC [5]: 15 µg/mL; MIC [9]: 20 µg/mL; inhibition zone (IZ) [13]: 17.5 mm
Cc1ccc(C2=NOC(Cc3ccc4c(c3)OCO4)CC2)cc1C (stereo unspecified) | 10 (≈ 30.9 µM) | 20 (≈ 61.8 µM) | 11.5 | 21.3 | 15 (≈ 46.4 µM) | 15.7 | 20 (≈ 61.8 µM) | 22.8 | 30 (≈ 92.8 µM) | 20 (≈ 61.8 µM) | 25.3 | 10 (≈ 30.9 µM) | 15.5 | 18.8 | 15 (≈ 46.4 µM) | 11 | 
NYSTATIN | 15 |  |  |  |  |  |  |  |  | 15 |  | 20 |  |  | 10 |  | inhibition zone (IZ) [8]: 15.6 mm; inhibition zone (IZ) [11]: 16.6 mm; inhibition zone (IZ) [14]: 13.2 mm
CC1(C)S[C@@H]2[C@H](NC(=O)Cc3ccccc3)C(=O)N2[C@H]1C(=O)O [PENICILLIN G] |  |  | 0 | 9.38 |  |  |  |  |  |  |  |  | 0 |  |  | 0 | 
